Test results from publication PMC9523306 (The Journal of Veterinary Medical Science, 2022).

What was measured:
Assay in all cases: Reverse transcription-PCR, right cerebral cortex
Format in all cases: in vivo, rat
Details in all cases: retinoic acid + MCAO animals; 5 mg/kg intraperitoneally for four days before MCAO; ratio of PCR product intensity to β-actin intensity; mean ± S.E.M., n=5
[1] = system: Adenosylhomocysteinase mRNA
How it was run: (§1)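 Male Sprague-Dawley rats (200–220 g). Test compound was given in PEG/0.9% NaCl/ethanol (70/20/10 by volume), and vehicle was solvent alone. The right MCA origin was occluded by intraluminal 4–0 nylon suture for 24 hr; shams had surgery without the suture. Total RNA from the right cortex (Trizol) was used, with 500 ng reverse-transcribed. PCR ran 28–30 cycles (94°C 30 sec, 54–56°C 30 sec, 72°C 1 min), then 1% agarose, UV, densitometry. Two-way ANOVA, Scheffe post-hoc.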

[2] = system: Isocitrate dehydrogenase [NAD^+] subunit α mRNA
How it was run: as §1

[3] = system: glycerol-3-phosphate dehydrogenase mRNA
How it was run: as §1

[4] = system: Rab GDP dissociation inhibitor β mRNA
How it was run: as §1

Apolipoprotein A1 mRNA = system: Apolipoprotein A1 mRNA
How it was run: as §1

[5] = system: heat shock protein 60 mRNA
How it was run: as §1

SMILES: CC1=C(/C=C/C(C)=C/C=C/C(C)=C/C(=O)O)C(C)(C)CCC1 [retinoic acid, Retinoic acid]
- Adenosylhomocysteinase mRNA levels [1]: 1.28 ± 0.06
- Isocitrate dehydrogenase [NAD^+] subunit α mRNA levels [2]: 1.36 ± 0.05
- Expression levels of glycerol-3-phosphate dehydrogenase mRNA [3]: 0.91 ± 0.02
- Rab GDP dissociation inhibitor β mRNA levels [4]: 1.02 ± 0.02
- Apolipoprotein A1 mRNA levels (Apolipoprotein A1 mRNA): 1.13 ± 0.02
- Expression levels of heat shock protein 60 mRNA [5]: 0.95 ± 0.05
